Assay results from ChEMBL document CHEMBL1275252, “First survey of metallo-beta-lactamases in clinical isolates of Pseudomonas aeruginosa in a German university hospital” (2010).

Key:
Assay type in all cases: functional
[1] = test system: Pseudomonas aeruginosa; test: Antimicrobial activity against Pseudomonas aeruginosa isolate PA477 expressing VIM-2 beta-lactamase in presence of Tazobactam
[2] = test system: Pseudomonas aeruginosa; test: Antimicrobial activity against metallo-beta-lactamase-negative Pseudomonas aeruginosa isolate PA509 in presence of Tazobactam
[3] = test system: Pseudomonas aeruginosa; test: Antimicrobial activity against Pseudomonas aeruginosa isolate PA399 expressing VIM-2 beta-lactamase in presence of Tazobactam
[4] = test system: Pseudomonas aeruginosa; test: Antimicrobial activity against Pseudomonas aeruginosa isolate PA500 expressing VIM-1 beta-lactamase
[5] = test system: Pseudomonas aeruginosa; test: Antimicrobial activity against Pseudomonas aeruginosa isolate PA477 expressing VIM-2 beta-lactamase
[6] = test system: Pseudomonas aeruginosa; test: Antimicrobial activity against metallo-beta-lactamase-negative Pseudomonas aeruginosa isolate PA483
[7] = test system: Pseudomonas aeruginosa; test: Antimicrobial activity against metallo-beta-lactamase-negative Pseudomonas aeruginosa isolate PA483 in presence of Tazobactam
[8] = test system: Pseudomonas aeruginosa; test: Antimicrobial activity against Pseudomonas aeruginosa isolate PA462 expressing VIM-2 beta-lactamase
[9] = test system: Pseudomonas aeruginosa; test: Antimicrobial activity against Pseudomonas aeruginosa isolate PA481 expressing VIM-2 beta-lactamase
[10] = test system: Pseudomonas aeruginosa; test: Antimicrobial activity against metallo-beta-lactamase-negative Pseudomonas aeruginosa isolate PA460 in presence of Tazobactam
[11] = test system: Pseudomonas aeruginosa; test: Antimicrobial activity against metallo-beta-lactamase-negative Pseudomonas aeruginosa isolate PA459
Summary of the method: (§1)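 MBL-negative clinical P. aeruginosa isolates with reduced imipenem susceptibility, collected at the study hospital, some from cystic fibrosis patients. Species identity was confirmed by automated Gram-negative identification card. MIC was read in μg/ml.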

[12] = test system: Pseudomonas aeruginosa; test: Antimicrobial activity against metallo-beta-lactamase-negative Pseudomonas aeruginosa isolate PA479
[13] = test system: Pseudomonas aeruginosa; test: Antimicrobial activity against metallo-beta-lactamase-negative Pseudomonas aeruginosa isolate PA459 in presence of Tazobactam
[14] = test system: Pseudomonas aeruginosa; test: Antimicrobial activity against metallo-beta-lactamase-negative Pseudomonas aeruginosa isolate PA494 in presence of Tazobactam
[15] = test system: Pseudomonas aeruginosa; test: Antimicrobial activity against metallo-beta-lactamase-negative Pseudomonas aeruginosa isolate PA479 in presence of Tazobactam
[16] = test system: Pseudomonas aeruginosa; test: Antimicrobial activity against Pseudomonas aeruginosa isolate PA469 expressing VIM-2 beta-lactamase in presence of Tazobactam
[17] = test system: Pseudomonas aeruginosa; test: Antimicrobial activity against Pseudomonas aeruginosa isolate PA475 expressing VIM-2 beta-lactamase in presence of Tazobactam
[18] = test system: Pseudomonas aeruginosa; test: Antimicrobial activity against Pseudomonas aeruginosa isolate PA481 expressing VIM-2 beta-lactamase in presence of Tazobactam
[19] = test system: Pseudomonas aeruginosa; test: Antimicrobial activity against metallo-beta-lactamase-negative Pseudomonas aeruginosa isolate PA494
[20] = test system: Pseudomonas aeruginosa; test: Antimicrobial activity against Pseudomonas aeruginosa isolate PA500 expressing VIM-1 beta-lactamase in presence of Tazobactam
[21] = test system: Pseudomonas aeruginosa; test: Antimicrobial activity against Pseudomonas aeruginosa isolate PA510 expressing VIM-2 beta-lactamase in presence of Tazobactam
[22] = test system: Pseudomonas aeruginosa; test: Antimicrobial activity against Pseudomonas aeruginosa isolate PA465 expressing VIM-2 beta-lactamase
[23] = test system: Pseudomonas aeruginosa; test: Antimicrobial activity against metallo-beta-lactamase-negative Pseudomonas aeruginosa isolate PA507 in presence of Tazobactam
[24] = test system: Pseudomonas aeruginosa; test: Antimicrobial activity against metallo-beta-lactamase-negative Pseudomonas aeruginosa isolate PA460
[25] = test system: Pseudomonas aeruginosa; test: Antimicrobial activity against Pseudomonas aeruginosa isolate PA399 expressing VIM-2 beta-lactamase
[26] = test system: Pseudomonas aeruginosa; test: Antimicrobial activity against Pseudomonas aeruginosa isolate PA462 expressing VIM-2 beta-lactamase in presence of Tazobactam
[27] = test system: Pseudomonas aeruginosa; test: Antimicrobial activity against Pseudomonas aeruginosa isolate PA469 expressing VIM-2 beta-lactamase
[28] = test system: Pseudomonas aeruginosa; test: Antimicrobial activity against Pseudomonas aeruginosa isolate PA475 expressing VIM-2 beta-lactamase
[29] = test system: Pseudomonas aeruginosa; test: Antimicrobial activity against metallo-beta-lactamase-negative Pseudomonas aeruginosa isolate PA507; summary of the method: as §1
[30] = test system: Pseudomonas aeruginosa; test: Antimicrobial activity against metallo-beta-lactamase-negative Pseudomonas aeruginosa isolate PA509
[31] = test system: Pseudomonas aeruginosa; test: Antimicrobial activity against Pseudomonas aeruginosa isolate PA465 expressing VIM-2 beta-lactamase in presence of Tazobactam
[32] = test system: Pseudomonas aeruginosa; test: Antimicrobial activity against Pseudomonas aeruginosa isolate PA510 expressing VIM-2 beta-lactamase

CCN1CCN(C(=O)N[C@@H](C(=O)N[C@@H]2C(=O)N3[C@@H]2SC(C)(C)[C@@H]3C(=O)O)c2ccccc2)C(=O)C1=O [PIPERACILLIN]
MIC [1]: ≥ 128 µg/mL
MIC [2]: ≥ 128 µg/mL
MIC [3]: ≥ 128 µg/mL
MIC [4]: ≥ 128 µg/mL
MIC [5]: ≥ 128 µg/mL
MIC [6]: ≥ 128 µg/mL
MIC [7]: ≥ 128 µg/mL
MIC [8]: ≥ 128 µg/mL
MIC [9]: ≥ 128 µg/mL
MIC [10]: ≥ 128 µg/mL
MIC [11]: ≥ 128 µg/mL
MIC [12]: ≥ 128 µg/mL
MIC [13]: ≥ 128 µg/mL
MIC [14]: ≥ 128 µg/mL
MIC [15]: ≥ 128 µg/mL
MIC [16]: ≥ 128 µg/mL
MIC [17]: ≥ 128 µg/mL
MIC [18]: ≥ 128 µg/mL
MIC [19]: ≥ 128 µg/mL
MIC [20]: ≥ 128 µg/mL
MIC [21]: ≥ 128 µg/mL
MIC [22]: ≥ 128 µg/mL
MIC [23]: ≥ 128 µg/mL
MIC [24]: ≥ 128 µg/mL
MIC [25]: ≥ 128 µg/mL
MIC [26]: ≥ 128 µg/mL
MIC [27]: ≥ 128 µg/mL
MIC [28]: ≥ 128 µg/mL
MIC [29]: ≥ 128 µg/mL
MIC [30]: ≥ 128 µg/mL
MIC [31]: 64 µg/mL
MIC [32]: ≥ 128 µg/mL
